Assay results pooled from the literature.
Cell line: HCT-116
Read-out: cell growth or viability

The IC50 of C#Cc1cccc(Nc2ncnc3cc(OCCOC)c(OCCOC)cc23)c1 is reported as 5.14 µM (LDH; 48 h).
For Cc1ccc(NC(=O)Cn2cc(COc3ncnc4[nH]cnc34)nn2)c(C)c1, the IC50 was > 100 µM (MTT).
The IC50 of O=C1CS/C(=N\c2ccccc2Cl)N1c1nnc(-c2ccc(C(F)(F)F)cc2/N=C2\SCC(=O)N2c2ccccc2Cl)s1 is reported as 57.9 µM (MTT).
O=c1cc(OCc2cc(-c3ccccc3)no2)c2ccccc2o1 gave an IC50 of > 100 µM (MTS; 72 h).
With CN1CCc2c(c3ccccc3n2Cc2ccc(C(=O)NO)cc2)C1 the IC50 was 12 µM (CCK-8; 48 h).
The IC50 of O=C1C(=Nc2ccccc2I)c2ccccc2N1Cc1ccc([N+](=O)[O-])cc1 is reported as 1.7 µM (MTT; 48 h).
Cc1cc2c(C(=O)O)cccc2n1-c1nc2c(c(NCc3ccccc3)n1)CCCN2 gave an IC50 of 0.4 µM (ATP luminescence; 72 h).
With c1ccc(-c2cc(CNc3cccc4cccnc34)on2)nc1 the IC50 was > 100 µM (MTS; 72 h).
COc1cccc2c1C(=O)c1c(O)c3c(c(O)c1C2=O)C[C@@](O)(C(=O)CO)C[C@@H]3O[C@H]1C[C@H](N)[C@H](O)[C@H](C)O1 has an IC50 of 4.12 µg/mL (MTT).
For O=C1CS/C(=N\c2cc(C(F)(F)F)ccc2-c2nnc(N3C(=O)CS/C3=N\c3ccc(F)c(O)c3)s2)N1c1ccc(F)c(O)c1, the IC50 was 21.2 µM (MTT).
O=[N+]([O-])c1cc(Br)c(O)c(C=NNc2ccc(Br)cc2)c1 gave an IC50 of 15.3 µM (MTT; 24 h).
For c1ccc(-c2noc(-c3nn(Cc4ccncc4)c4ccccc34)n2)cc1, the IC50 was 47.5 µM (48 h).
The IC50 of FC(F)(F)c1cc(OCc2cc(-c3ccccn3)no2)c2ccccc2n1 is reported as > 100 µM (MTS; 72 h).
For O=C(CSc1nc2ccccc2s1)N/N=C/c1ccc(OCC(=O)Nc2cccc(Cl)c2)cc1, the IC50 was > 100 µM (MTS; 72 h).
Cc1cc(NS(=O)(=O)c2ccc(NC(=O)/C(C#N)=C/c3ccc(N4CCCC4)cc3)cc2)no1 gave an IC50 of 98.6 µM (MTT; 48 h).
COc1ccc(N(Cc2nc(-c3ccc(F)cc3)cs2)C(=O)CCCCCC(=O)NO)cc1 gave an IC50 of 3.2 µM (MTT; 72 h).
For O=C1Nc2ccccc2C1=Nc1ccccc1Br, the IC50 was > 100 µM (MTT; 48 h).
With O=C(CSc1nc2ccccc2s1)N/N=C/c1ccc(OCC(=O)Nc2ccc([N+](=O)[O-])cc2)cc1 the IC50 was 52.9 µM (MTS; 72 h).
Cc1ccc(CN2C(=O)C(=Nc3cccc(C)c3)c3ccccc32)cc1 gave an IC50 of 0.39 µM (MTT; 48 h).
COC(=O)c1ccc2c(c1)NC(=O)/C2=C(\Nc1ccc(N(C)C(=O)CN2CCN(C)CC2)cc1)c1ccccc1 gave an IC50 of 1.88 µM (MTT; 24 h).
The IC50 of O=C1Nc2ccccc2C1=Nc1ccc(Cl)cc1 is reported as > 100 µM (MTT; 48 h).
For COc1cc([C@@H]2c3cc4c(cc3[C@@H](O[C@@H]3O[C@@H]5CO[C@@H](C)O[C@H]5[C@H](O)[C@H]3O)[C@H]3COC(=O)[C@H]23)OCO4)cc(OC)c1O, the IC50 was 0.59 µM (MTS; 72 h).
For Clc1ccc(Cn2nc(-c3nc(-c4ccccc4)no3)c3ccccc32)c(Cl)c1, the IC50 was 324 µM (48 h).
Cc1cc(C)n(Cn2cnc3ccccc32)n1 has an IC50 of 70.2 µM (MTT; 24 h).
Cc1cc2c(C(N)=O)cncc2n1-c1nc2c(c(NCc3ccccc3)n1)CCCN2 gave an IC50 of 1.2 µM (ATP luminescence; 72 h).
For O=C1/C(=C/c2ccc([N+](=O)[O-])cc2[N+](=O)[O-])NC(=S)N1c1ccccc1, the IC50 was 98.5 µg/mL (MTT).
O=P1(c2ccccc2)CCCCC1 gave an IC50 of > 100 µM (MTT; 72 h).
COc1cccc2c1C(=O)c1c(O)c3c(c(O)c1C2=O)C[C@@](O)(C(=O)CO)C[C@@H]3O[C@H]1C[C@H](N)[C@H](O)[C@H](C)O1 gave an IC50 of 0.98 µM (ATP luminescence; 72 h).
The IC50 of c1ccc(Cn2nc(-c3ncc(-c4ccccc4)s3)c3ccccc32)cc1 is reported as 50.6 µM (48 h).
With O=C1C(=Nc2ccc(Cl)cc2)c2ccccc2N1Cc1ccc([N+](=O)[O-])cc1 the IC50 was 1.75 µM (MTT; 48 h).
The IC50 of Fc1ccc(NC(=S)N/N=C/c2cccc3cc4ccccc4nc23)cc1 is reported as > 50 µM (MTT; 48 h).
For Cc1cc2c(C(N)=O)nccc2n1-c1nc2c(c(NCc3ccccc3)n1)CCCN2, the IC50 was 2.3 µM (ATP luminescence; 72 h).
For COc1cccc(-c2cc(NCc3ccc4c(c3)OCO4)nc(N)n2)c1, the IC50 was 0.347 µM (72 h).
With COc1cccc2c1C(=O)c1c(O)c3c(c(O)c1C2=O)C[C@@](O)(C(=O)CO)C[C@@H]3O[C@H]1C[C@H](N)[C@H](O)[C@H](C)O1 the IC50 was 8.12 µM (LDH; 48 h).
COc1cccc(N=C2SCC(=O)N2c2nnc(-c3ccc(C(F)(F)F)cc3N=C3SCC(=O)N3c3cccc(OC)c3)s2)c1 has an IC50 of 71.4 µM (MTT).
c1ccc2c(c1)ncn2Cn1cncn1 has an IC50 of 102 µM (MTT; 24 h).
With COc1cccc(NC(=S)N/N=C/c2cccc3cc4ccccc4nc23)c1 the IC50 was 49.6 µM (MTT; 48 h).
For O=C(C=Cc1ccc(OCCCCOc2ccc(C=CC(=O)c3cccs3)cc2)cc1)c1cccs1, the IC50 was 278 µM (MTT; 48 h).
O=C1Nc2ccccc2C1=Nc1cccc(Cl)c1 has an IC50 of > 100 µM (MTT; 48 h).
For Fc1ccc2c(-c3nnc(Cc4ccccc4)s3)nn(Cc3ccccc3)c2c1, the IC50 was 73.9 µM (48 h).
O=C1C(=Nc2ccc(Cl)cc2)c2ccccc2N1Cc1cccc(Cl)c1 has an IC50 of 7.71 µM (MTT; 48 h).
COc1ccc(N=C2SCC(=O)N2c2nnc(-c3ccc(C(F)(F)F)cc3N=C3SCC(=O)N3c3ccc(OC)cc3)s2)cc1 has an IC50 of 65.2 µM (MTT).
With O=C1Nc2ccccc2C1=Nc1ccccc1I the IC50 was 31.5 µM (MTT; 48 h).
O=[N+]([O-])c1cc(I)c(O)c(C=NNc2ccc(Br)cc2)c1 gave an IC50 of 15.3 µM (MTT; 24 h).
